Assay outcomes (PubChem)
Sampled rows, rich in hits. Any-hit rate of the full collection: about 2.5%.
OX1R antag-1: OX1R (HCRTR1) antagonists, primary screen, fluorescence, CHO/OX1R cells, Fluo-8 calcium, orexin A; Fluo-8 calcium fluorescence; inhibition, % at 5 µM; AID 434989, 2010; actives 0.43% (n = 330,000); Orexin/Hypocretin receptor type 1 (Homo sapiens), O43613;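 active = inhibition above its plate's threshold, mean inhibition of all tested compounds on the plate plus 3 SD, cut at about 37% in these data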;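 note: 0% = orexin A challenge wells and 100% = SB-334867-A antagonist wells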
CHO parental Ca: ATP-evoked calcium signal inhibitors, parental CHO, primary screen, counter-screen for OX1R antagonist project, cell-based, fluorescence, Fluo-8 calcium dye. actives 0.63% (n = 330,000). inhibition, % at 5.6 µM. parental CHO-K1, ATP-induced calcium, Fluo-8 fluorescence;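 active = inhibition above that plate's mean sample inhibition plus 3 SD, cut at about 26% in these data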;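 note: 0% = ATP-challenged DMSO wells and 100% = DMSO wells without ATP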
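Assay system – parental CHO cells · Reagent – ATP stimulus · Detection – intracellular calcium via Fluo-8 no-wash fluorescent dye · Evaluation – percent inhibition of ATP-evoked calcium rise, normalized to controls · Controls – ATP wells versus no-ATP DMSO wells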
OX1R antag-2: antagonists of human orexin 1 receptor (OX1R); Orexin/Hypocretin receptor type 1 (Homo sapiens), O43613; OX1R-expressing cells, FRET antagonist read-out; inhibition, % at 6.6 µM; actives 1.8% (n = 330,000); in the data active = inhibition mostly above about 38%, no sharp cut-off; inactive = mostly below about 40%;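 note: 0% = agonist challenge alone and 100% = reference antagonist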
TRPN1 ag: zebrafish TRPN1 channel agonists, primary screen, cell-based, HEK293, calcium fluorescence. activation, % at 3 µM. HEK293 zebrafish TRPN1-YFP, Fluo-8 calcium fluorescence; 100% = response to 87 µM carbachol. actives 0.18% (n = 220,000). transient receptor potential cation channel N1 (TRPN1/NompC), Danio rerio;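 active = activation above its plate's cutoff, the mean activation of test wells on that plate plus 3 SD, cut at about 19% in these data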;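 note: 0% = DMSO alone and 100% = 87 µM carbachol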
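Material: zebrafish TRPN1-YFP in HEK293 cells; Doses: single test compound dose, 3 µM nominal, 0.3% DMSO; Timing: dye loading 1 h at 37 °C, then 30 min room temperature; Technique: intracellular calcium fluorescence with Fluo-8; Benchmarks: high carbachol 87 µM, low DMSO alone.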
TRPML3 ag: human TRPML3 channel agonists, primary screen, cell-based, HEK293 TRPML3-YFP, Fluo-8 calcium fluorescence, 3 µM; Mucolipin-3 (Homo sapiens), Q8TDD5; actives 0.29% (n = 220,000); 100% = the carbachol control signal; activation, % at 3 µM;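 active = activation above its plate's cutoff, the mean activation of the plate's test wells plus 3 SD, cut at about 12% in these data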;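 note: 0% = DMSO only wells and 100% = carbachol wells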
Target sequence (Q8TDD5 whole entry, looked up): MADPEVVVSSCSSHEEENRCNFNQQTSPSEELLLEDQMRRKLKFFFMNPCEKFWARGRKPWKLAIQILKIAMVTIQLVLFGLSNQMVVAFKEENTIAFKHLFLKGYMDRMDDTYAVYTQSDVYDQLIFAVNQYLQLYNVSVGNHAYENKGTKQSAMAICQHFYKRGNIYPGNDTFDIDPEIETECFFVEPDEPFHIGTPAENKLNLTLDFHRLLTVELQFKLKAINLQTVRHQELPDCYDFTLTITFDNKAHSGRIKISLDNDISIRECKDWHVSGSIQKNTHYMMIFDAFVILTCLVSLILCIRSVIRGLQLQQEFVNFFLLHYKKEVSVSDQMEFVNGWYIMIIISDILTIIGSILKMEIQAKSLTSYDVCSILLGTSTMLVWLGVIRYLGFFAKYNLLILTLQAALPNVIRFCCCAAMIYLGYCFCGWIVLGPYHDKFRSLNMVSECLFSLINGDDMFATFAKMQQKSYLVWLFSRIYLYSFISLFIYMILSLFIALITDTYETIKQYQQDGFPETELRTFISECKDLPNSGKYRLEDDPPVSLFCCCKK
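Material: HEK293 cells stably carrying human TRPML3-YFP; compound dosing: single dose, 3 µM final nominal compound, 0.3% DMSO final; incubation: 1-h 37 °C dye load, 5-s basal, 120-s post-compound reads; technique: Fluo-8 intracellular calcium fluorescence, excitation 470-495 nm, emission 515-575 nm; read-out basis: percent activation from peak-to-basal fluorescence ratio, scaled between DMSO and carbachol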
* hit, by the source's call; . = no result shown.

SMILES	OX1R antag-1	CHO parental Ca	OX1R antag-2	TRPN1 ag	TRPML3 ag
O=C(COC(=O)c1ccc[n+]([O-])c1)Nc1ccc([N+](=O)[O-])cc1C(F)(F)F	-11.7	-3.6	33.0*	.	.
COc1cccc2sc(Nc3nc(-c4ccccn4)cs3)nc12	102.0*	45.0*	113.6*	3.2	1.1
COC(=O)c1ccc(/C=N/OCC(=O)NCCc2ccc(OC)c(OC)c2)cc1	1.6	-14.2	45.0*	1.8	0.9
Cc1onc(-c2c(Cl)cccc2Cl)c1C(=O)N1CCCc2ccccc21	33.4	-23.2	54.6*	-1.6	-0.1
O=C(Nc1nccs1)c1ccc(-c2ccccc2[N+](=O)[O-])o1	-12.7	-6.8	18.6	.	.
Cc1cc(C)c(S(=O)(=O)Nc2nnc(C3CCCCC3)s2)c(C)c1	-25.9	-16.9	42.1	.	.
CCN=C(NS(=O)(=O)c1ccc(Br)cc1)c1ccc(Cl)cc1	-1.5	4.5	14.1	0.0	0.4
CCc1nc2ccccc2n(CC)c1=O	-14.1	2.3	21.4	0.5	1.2
CC(=O)c1ccc(S(=O)(=O)N2CCC(NC(=O)Nc3cccc(F)c3)CC2)cc1	-16.1	-5.9	-0.2	-0.5	0.0
COc1ccc2cc(CN(Cc3ccco3)Cc3nnnn3C3CCCCC3)c(=O)[nH]c2c1	1.6	-26.8	18.7	0.0	-0.7
Cc1ccc(CNC(=O)CS(=O)(=O)Cc2nc(-c3ccc(C)cc3)oc2C)cc1	-19.8	-28.0	3.3	.	.
O=C(Nc1ccc(F)cc1)Nc1ccc2c(c1)CCC2	6.9	39.0*	10.1	.	.
CCOc1cc(CNCCc2ccc(S(N)(=O)=O)cc2)ccc1OCc1ccc(Cl)cc1	76.8*	61.1*	13.5	6.9	5.9
O=C(Nc1ccc(O)cc1)C1CCCN1S(=O)(=O)c1ccc(F)cc1 (centres undefined)	-0.9	-0.4	24.9	1.5	0.2
CCOC(=O)/C=c1\s/c(=C\c2ccc3cc(OC)ccc3c2)c(=O)n1CC(=O)NCc1ccc2c(c1)OCO2	-4.6	-6.9	4.7	0.6	0.4
O=C1NC(=Nc2ccccc2)c2ccc([N+](=O)[O-])cc21	-4.7	-4.2	74.3*	-0.2	0.7
Cc1ccccc1NC(=O)COC(=O)c1cc(S(=O)(=O)N2CCOCC2)ccc1C	-13.7	-12.5	8.5	.	.
COc1ccc(C(=O)CSc2ccc(-c3ccccc3)nn2)cc1	7.2	-10.8	68.6*	0.5	1.3
CC(C)c1ccc(/C=N/NC(=O)c2nnn(-c3nonc3N)c2CSC2=NCCS2)cc1	-2.8	-0.7	33.4	-1.1	1.3
O=C(COc1ccccc1/C=C1\SC(=O)NC1=O)Nc1ccccc1	-10.9	-11.8	59.3*	2.8	0.0
O=S(=O)(Nc1ccccc1F)c1cccc(NC(=S)NCCN2CCOCC2)c1	2.5	-0.9	-0.3	.	.
O=C(Nc1ccc(Br)cc1)c1cccc(S(=O)(=O)Nc2cnc3ccccc3c2)c1	4.9	42.1*	54.4	1.0	0.4
O=C1/C(=C/c2cccs2)SC(=S)N1CCC(=O)N1CCCCC1CCO (centres undefined)	16.7	-19.4	48.3*	.	.
Cc1cc([N+](=O)[O-])cc2ncccc12	-0.5	5.8	69.0*	1.2	0.9
O=C(Nc1cccc2cccnc12)c1ccc(Br)o1	9.4	-16.2	75.4*	-1.0	0.3
SMILES	OX1R antag-1	CHO parental Ca	OX1R antag-2	TRPN1 ag	TRPML3 ag
CSc1nnc2c(n1)[nH]c1c(C)cccc12	-7.7	-3.7	32.4	2.5	1.6
O=C(CNC(=O)c1ccccn1)N=Nc1c(O)[nH]c2ccccc12	5.3	3.0	70.6*	.	.
Nc1ccc(C(=O)OCC(=O)Nc2ccc([N+](=O)[O-])cc2C(F)(F)F)cc1	-5.0	-6.9	19.1	0.2	0.1
Cc1cccn2c(=O)c3cc(C(=O)NCCN4CCOCC4)c(=N)n(Cc4ccc(F)cc4)c3nc12	-15.8	-16.6	40.4*	.	.
O=C(Nc1ccc(Br)cc1F)C1CCN(c2nnc(-n3cccc3)s2)CC1	-21.2	-12.5	8.7	-0.7	0.0
Cn1c(=O)c2c(nc(NCc3ccco3)n2C/C=C/c2ccccc2)n(C)c1=O	46.9*	38.7*	66.2	.	.
CC(=O)c1sc(NC(=O)c2ccc(COc3ccccc3Cl)o2)nc1C	-10.5	-4.8	5.6	.	.
O=C(OCn1ncc(Cl)c(Cl)c1=O)c1cccc(C(F)(F)F)c1	51.8*	81.4*	6.4	0.0	0.1
O=C(Nc1ccc(F)cc1F)C1CCN(c2ncnc3c2sc2cccc(F)c23)CC1	-11.5	-4.8	46.4*	.	.
CC(C)N1C(=O)CCC1C(=O)NCc1ccc(F)cc1Cl (centres undefined)	-21.0	-10.6	3.3	.	.
N#C/C(=C/c1ccc(N2CCOCC2)o1)C(=O)Nc1ccccc1	.	.	.	71.6*	36.2*
NC(=O)c1ccc(NCc2ccco2)c([N+](=O)[O-])c1	-1.5	-1.7	128.4*	0.9	0.2
CN(Cc1nc2ccccc2c(=O)[nH]1)C(=O)c1cccc(S(=O)(=O)N2CCc3ccccc32)c1	-9.8	-18.5	15.4	.	.
O=S(=O)(c1cnc(Cl)c(Cl)c1)N1CCCc2ccccc21	-23.1	-9.3	18.1	-1.7	0.2
CCOC(=O)c1cnc(-n2nc(C)cc2C)nc1NC1CCCCC1	73.9*	70.6*	15.2	3.1	2.4
CCC(NC(=O)Cc1c(C)c2cc3c(cc2oc1=O)OC(C)(C)CC3)C(=O)O (centres undefined)	-16.6	-5.6	4.5	.	.
O=C(O)CN1C(=O)c2ccc(Oc3ccc4c(c3)C(=O)N(CC(=O)O)C4=O)cc2C1=O	-5.7	-0.2	16.6	3.7	0.6
NNC(=O)c1csc(-c2ccc(C(F)(F)F)cc2Cl)n1	-28.2	-18.6	12.7	3.8	1.2
O=C(C1CCN(S(=O)(=O)c2cccc3cccnc23)CC1)N1CCn2c1nc1ccccc12	-26.8	-2.0	12.4	1.5	-0.2
O=C(N/N=C/c1ccc([N+](=O)[O-])cc1)c1cccc(N2CCCC2=O)c1	-17.9	-11.6	75.5*	.	.
CN1CCN(c2ccc([N+](=O)[O-])cc2/C=N/NC(=O)c2cccc([N+](=O)[O-])c2)CC1	-29.4	-16.5	65.6*	-1.9	0.9
O=C(Nc1cccc([N+](=O)[O-])c1)c1cc2ccccc2cc1O	23.8	36.1*	50.8*	26.8*	17.1*
O=C(CCCN1C(=O)/C(=C\c2ccccc2)SC1=S)N1CCOCC1	46.2*	33.0*	31.6	.	.
COc1ccc(CCC(=O)Nc2ccc(Cl)c(S(=O)(=O)N3CCCC3)c2)cc1	35.5	52.6*	25.8	6.4	1.6
O=C(Cc1ccc(Cl)cc1Cl)Nc1ccc(OC(F)F)c(Cl)c1	-10.4	-8.1	18.1	0.6	0.9
Cc1nnc(NC(=O)c2ccc(S(=O)(=O)C(F)F)cc2)s1	-18.1	-7.0	1.3	0.6	0.6
